Like-named read-outs stand apart in the source and are kept apart here.
Experiments:
[1] = Docetaxel pharmacokinetics in plasma, day 1 of cycle 1; assay type: in vivo; conditions: human, intravenous
Procedure, shortened: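 Patients with advanced NSCLC got a 60-min i.v. docetaxel infusion on day 1, alongside oral everolimus (5 or 7.5 mg daily) and dexamethasone premedication (8 mg twice daily for 3 days, starting the day before). Peripheral venous blood was drawn into sodium heparin on cycle 1 day 1, centrifuged (4 °C, 3000 × g, 10 min), and plasma stored at −80 °C. Validated LC-MS/MS quantitation was used, with noncompartmental t1/2.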

[2] = single-agent docetaxel, second line NSCLC; cited from earlier work
[3] = Everolimus pharmacokinetics in blood, cycle 1; assay type: in vivo, human; conditions: for AUC(0-t) / Cmax: human, whole blood, oral
Procedure, shortened: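 NSCLC patients; oral mTOR inhibitor daily on days 1–19 of 3-week cycles, with a 60-min i.v. co-drug infusion on day 1 and dexamethasone premedication. Cycle 1, days 1, 8 and 15: 2 mL venous blood into K-EDTA at 30 min pre-dose and 1, 2, 5, 8 and 24 h post-dose, frozen at −20 °C within 60 min.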

[4] = tested on: recurrent or refractory NSCLC; conditions: everolimus monotherapy; cited from earlier work
[5] = single agent; cited from earlier work

CC(=O)O[C@@]12CO[C@@H]1C[C@H](O)[C@@]1(C)C(=O)[C@H](O)C3=C(C)[C@@H](OC(=O)[C@H](O)[C@@H](NC(=O)OC(C)(C)C)c4ccccc4)C[C@@](O)([C@@H](OC(=O)c4ccccc4)[C@H]21)C3(C)C [Docetaxel, docetaxel]
half-life [1]: 9.4 ± 3.4 h
half-life ([1]; 60 mg/m2): 16.8 h
AUC(0-inf) ([1]; 60 mg/m2, AUC0-∞, Day 1, everolimus 5 mg/day, docetaxel 60 mg/m^2, n=1): 2.08 µM·h
Cmax ([1]; 60 mg/m2, Cmax, Day 1, everolimus 5 mg/day, docetaxel 60 mg/m^2, n=1): 1010 nM
half-life ([1]; 75 mg/m2): 8.74 h
AUC(0-inf) ([1]; 75 mg/m2, AUC0-∞, Day 1, everolimus 5 mg/day, docetaxel 75 mg/m^2, n=3, mean (SD)): 6.95 µM·h
AUC(0-inf) ([1]; 75 mg/m2, AUC0-∞, Day 1, everolimus 7.5 mg/day, docetaxel 75 mg/m^2, n=1): 7.3 µM·h
Cmax ([1]; 75 mg/m2, Cmax, Day 1, everolimus 5 mg/day, docetaxel 75 mg/m^2, n=3, mean (SD)): 1610 nM
incidence of fever with neutropenia [2]: 2–12%
recommended phase II dose (RP2D) (docetaxel day 1 every 3 weeks, in combination with everolimus): 60 mg/m^2

CO[C@H]1C[C@@H]2CC[C@@H](C)[C@@](O)(O2)C(=O)C(=O)N2CCCC[C@H]2C(=O)O[C@H]([C@H](C)C[C@@H]2CC[C@@H](OCCO)[C@H](OC)C2)CC(=O)[C@H](C)/C=C(\C)[C@@H](O)[C@@H](OC)C(=O)[C@H](C)C[C@H](C)/C=C/C=C/C=C/1C [Everolimus, everolimus]
Everolimus exposure (mean AUC and Cmax) versus dose ([3]; 5 and 7.5 mg/day): increased proportionally with dose
AUC(0-t) ([3]; 60 mg/m2, AUC0-24, Day 1, everolimus 5 mg/day, docetaxel 60 mg/m^2, n=3, mean (SD)): 244 ng·h/mL
AUC(0-t) ([3]; 60 mg/m2, AUC0-24, Day 8, everolimus 5 mg/day, docetaxel 60 mg/m^2, n=3, mean (SD)): 329 ng·h/mL
AUC(0-t) ([3]; 60 mg/m2, AUC0-24, Day 15, everolimus 5 mg/day, docetaxel 60 mg/m^2, n=3, mean (SD)): 350 ng·h/mL
Cmax ([3]; 60 mg/m2, Cmax, Day 1, everolimus 5 mg/day, docetaxel 60 mg/m^2, n=3, mean (SD)): 37.7 ng/mL
Cmax ([3]; 60 mg/m2, Cmax, Day 15, everolimus 5 mg/day, docetaxel 60 mg/m^2, n=3, mean (SD)): 51 ng/mL
AUC(0-t) ([3]; 75 mg/m2, AUC0-24, Day 1, everolimus 5 mg/day, docetaxel 75 mg/m^2, n=10, mean (SD)): 330 ng·h/mL
AUC(0-t) ([3]; 75 mg/m2, AUC0-24, Day 1, everolimus 7.5 mg/day, docetaxel 75 mg/m^2, n=4, mean (SD)): 379 ng·h/mL
AUC(0-t) ([3]; 75 mg/m2, AUC0-24, Day 8, everolimus 5 mg/day, docetaxel 75 mg/m^2, n=6, mean (SD)): 336 ng·h/mL
AUC(0-t) ([3]; 75 mg/m2, AUC0-24, Day 15, everolimus 5 mg/day, docetaxel 75 mg/m^2, n=6, mean (SD)): 369 ng·h/mL
AUC(0-t) ([3]; 75 mg/m2, AUC0-24, Day 15, everolimus 7.5 mg/day, docetaxel 75 mg/m^2, n=1): 772 ng·h/mL
Cmax ([3]; 75 mg/m2, Cmax, Day 1, everolimus 5 mg/day, docetaxel 75 mg/m^2, n=10, mean (SD)): 22.4 ng/mL
Cmax ([3]; 75 mg/m2, Cmax, Day 8, everolimus 5 mg/day, docetaxel 75 mg/m^2, n=6, mean (SD)): 35.8 ng/mL
Cmax ([3]; 75 mg/m2, Cmax, Day 15, everolimus 5 mg/day, docetaxel 75 mg/m^2, n=6, mean (SD)): 37.8 ng/mL
Cmax ([3]; 75 mg/m2, Cmax, Day 15, everolimus 7.5 mg/day, docetaxel 75 mg/m^2, n=1): 102 ng/mL
response rate [4]: 5%
inter-patient variability in AUC [5]: 33%
recommended phase II dose (RP2D) (everolimus days 1-19 every 3 weeks, in combination with docetaxel): 5 mg PO daily

From article PMC2940062 (Cancer, 2010)
